Measured values reported in ChEMBL document CHEMBL1152218, “New acridone-4-carboxylic acid derivatives as potential inhibitors of hepatitis C virus infection” (Bioorg Med Chem, 2008).
pEC50, pIC50: −log10 of the molar value. Active and inactive are the calls of the source. The calls are words filed in the database; no cut-off is given here.

How the values were obtained:
[1] = Cytotoxicity against human HuH7 cells by XTT assay; assay type: cell-based, Huh-7
How it was run: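 Huh-7 cells carrying the HCV replicon were grown with serial dilutions (1 to 200 µM) for 3 days at 37 °C. XTT-PMS staining followed for 3–4 h at 37 °C. Absorbance was read at 450 nm against a 690 nm reference, with cell-free blank wells subtracted. Growth is expressed as percent of 1–2% DMSO controls, and CC50 is the concentration giving 50% growth inhibition.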

Nucleic Acid [2] = assay: Binding affinity to HCV con1 dsDNA assessed as inhibition of ethidium bromide DNA intercalation at 500 uM by DNA migration retardation assay; assay type: nucleic-acid assay; conditions: Hepacivirus hominis
[3] = Binding affinity to dsRNA assessed as inhibition of ethidium bromide RNA intercalation by RNA migration retardation assay
Escherichia phage T7 = assay: Inhibition of T7 RNA polymerase activity assessed as blockade of DNA transcription
How it was run: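 In vitro transcription with T7 RNA polymerase, using 0.5 µg EcoRI-cut pTZ19R carrying a 341 bp insert as template. The reaction contained 2 mM of each NTP, 1 U/µl RNase inhibitor and 12 U enzyme in 40 mM Tris-HCl pH 7.9, 6 mM MgCl2, 2 mM spermidine, 10 mM NaCl and 10 mM DTT. Incubation was 1 h at 37 °C. Products were run on 1.2% agarose with EtBr, and IC99 was obtained by band densitometry.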

[4] = Inhibition of HCV NS3 helicase activity by fluorimetric assay; design: species or system Hepacivirus hominis
How it was run: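 Direct fluorometric assay of NS3 helicase unwinding, run at 37 °C. IC50 is the inhibitor concentration that reduces helicase activity by 50%.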

[5] = Binding affinity to dsRNA assessed as inhibition of ethidium bromide RNA intercalation at 20 uM by RNA migration retardation assay
Hepatitis C virus = assay: Antiviral activity against HCV subtype 1a in Huh7 cells assessed as reduction of viral RNA replication; assay type: functional, organism-based, Hepacivirus hominis; conditions: Huh-7
How it was run: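 Subgenomic HCV replicon (luciferase) in Huh-7 cells; compounds at 1 to 200 µM, with at least three experiments and three replicates per concentration. Luminescence is expressed as percent of control wells containing 1–2% DMSO. EC50 is the concentration that reduces luminescence by 50%.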

Hepacivirus hominis [6] = assay: Inhibition of HCV NS3 helicase activity in presence of increasing concentration of double stranded DNA substrate at 10 uM
How it was run: (§1)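 Fluorometric NS3 helicase assay at 37 °C. Inhibitor was held at a constant concentration while the dsDNA substrate concentration was increased. Activity is expressed as percent of the same reaction with DMSO in place of inhibitor.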

[7] = Selectivity index, ratio of CC50 for human HuH7 cells to IC50 for HCV subtype 1a; assay type: functional, Huh-7
How it was run: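 The ratio CC50/EC50 comes from the XTT cytotoxicity assay and the luciferase replicon assay, both run in replicon-bearing Huh-7 cells.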

Nucleic Acid [8] = assay: Binding affinity to HCV con1 dsDNA assessed as inhibition of ethidium bromide DNA intercalation by DNA migration retardation assay; assay type: nucleic-acid assay; conditions: Hepacivirus hominis
Hepacivirus hominis [9] = assay: Inhibition of HCV NS3 helicase activity in presence of increasing concentration of double stranded DNA substrate at 5 uM; how it was run: as §1
Hepacivirus hominis [10] = assay: Inhibition of HCV NS3 helicase activity in presence of increasing concentration of double stranded DNA substrate at 33 uM; how it was run: as §1
Hepacivirus hominis [11] = assay: Inhibition of HCV NS3 helicase activity in presence of increasing ATP concentration
How it was run: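 Fluorometric NS3 helicase assay, run at 37 °C, with IC50 determined at each of three ATP concentrations. Activity is expressed as percent of the same reaction with DMSO in place of inhibitor.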

Compound: Cc1ccc(NC(=O)c2cccc3c(=O)c4ccccc4[nH]c23)cc1
- CC50 [1]: > 100 µM
- Activity (Nucleic Acid [2]): inactive
- Activity [3]: inactive
- IC99 (Escherichia phage T7): 10 µM
- pIC50 [4]: < 4.00
- Activity [5]: inactive
- pEC50 (Hepatitis C virus): < 4.00

Compound: O=C(Nc1ccncc1)c1cccc2c(=O)c3ccccc3[nH]c12
- Activity (Hepacivirus hominis [6]): inactive
- CC50 [1]: 175 µM
- Ratio CC50/EC50 [7]: 19.4
- Activity (Nucleic Acid [8]): Active
- IC99 (Escherichia phage T7): 20 µM
- pIC50 [4]: 5.05
- Activity [5]: Active
- pEC50 (Hepatitis C virus): 5.05

Compound: CN(C)CCNC(=O)c1cccc2c(=O)c3ccccc3[nH]c12
- IC99 (Escherichia phage T7): 80 µM
- pIC50 [4]: < 4.00

Compound: O=C(Nc1ccccn1)c1cccc2c(=O)c3ccccc3[nH]c12
- CC50 [1]: 412 µM
- Activity (Hepacivirus hominis [9]): inactive
- Ratio CC50/EC50 [7]: 40.5
- Activity (Nucleic Acid [8]): Active
- IC99 (Escherichia phage T7): 40 µM
- pIC50 [4]: 5.42
- Activity [5]: Active
- pEC50 (Hepatitis C virus): 4.99

Compound: O=C(Nc1ccccc1)c1cccc2c(=O)c3ccccc3[nH]c12
- CC50 [1]: 90.9 µM
- Ratio CC50/EC50 [7]: 7.1
- IC99 (Escherichia phage T7): 40 µM
- pIC50 [4]: < 4.00
- pEC50 (Hepatitis C virus): 4.89

Compound: Cc1cccnc1NC(=O)c1cccc2c(=O)c3ccccc3[nH]c12
- CC50 [1]: 39.2 µM
- Ratio CC50/EC50 [7]: 3.5
- Activity (Nucleic Acid [8]): Active
- IC99 (Escherichia phage T7): 80 µM
- pIC50 [4]: 4.69
- Activity [5]: Active
- pEC50 (Hepatitis C virus): 4.95
- Activity (Hepacivirus hominis [10]): inactive

Compound: O=C(c1cccc2c(=O)c3ccccc3[nH]c12)N1CCCCC1
- IC99 (Escherichia phage T7): > 100 µM
- pIC50 [4]: < 4.00

Compound: Cc1ccnc(NC(=O)c2cccc3c(=O)c4ccccc4[nH]c23)c1
- CC50 [1]: 7 µM
- Activity (Hepacivirus hominis [11]): inactive
- Activity (Hepacivirus hominis [9]): inactive
- Ratio CC50/EC50 [7]: 1.1
- IC99 (Escherichia phage T7): 40 µM
- pIC50 [4]: 5.21
- pEC50 (Hepatitis C virus): 5.19

Compound: O=C(c1cccc2c(=O)c3ccccc3[nH]c12)N1CCOCC1
- IC99 (Escherichia phage T7): > 100 µM
- pIC50 [4]: < 4.00

Compound: O=C(NCCCN1CCOCC1)c1cccc2c(=O)c3ccccc3[nH]c12
- IC99 (Escherichia phage T7): > 100 µM
- pIC50 [4]: < 4.00

Compound: Cc1cccc(NC(=O)c2cccc3c(=O)c4ccccc4[nH]c23)c1
- CC50 [1]: 5.5 µM
- Ratio CC50/EC50 [7]: 1
- Activity [3]: inactive
- IC99 (Escherichia phage T7): 40 µM
- pIC50 [4]: < 4.00
- Activity [5]: inactive
- pEC50 (Hepatitis C virus): 5.25

Compound: [N-]=[N+]=N[C@]1(CO)O[C@@H](n2ccc(N)nc2=O)[C@H](O)[C@@H]1O [4'-AZIDOCYTIDINE]
- pEC50 (Hepatitis C virus): 5.85

Compound: O=C(NCc1ccccn1)c1cccc2c(=O)c3ccccc3[nH]c12
- CC50 [1]: 10.2 µM
- Ratio CC50/EC50 [7]: 2.4
- IC99 (Escherichia phage T7): > 100 µM
- pIC50 [4]: < 4.00
- Activity [5]: inactive
- pEC50 (Hepatitis C virus): 5.37

Compound: Cc1ccccc1NC(=O)c1cccc2c(=O)c3ccccc3[nH]c12
- CC50 [1]: 99.3 µM
- Ratio CC50/EC50 [7]: 5.2
- IC99 (Escherichia phage T7): 80 µM
- pIC50 [4]: < 4.00
- pEC50 (Hepatitis C virus): 4.72
